# The list is a sample of the results.
# PGC1a Ac signal: compounds raising PGC1a acetylation signal, primary screen, PGC1a modulator project, cell-based, U2OS, AlphaScreen, signal-increasing mode; overnight; activation, % at 15.6 µM; 350,000 tested, 0.21% active; AID 651723, 2012;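 active means every replicate reaching activation of at least 50%, whatever the mean replicate activation; inconclusive means replicates that disagree or another doubt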;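 further: hits raise the AlphaScreen acetylation signal above neutral controls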
#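 Test system: U2OS cells expressing flag-PGC1a plus GCN5; Amount: 7000 U2OS cells per well; Compound: single test concentration per compound; Incubation: compound overnight at 37 °C, each detection step 1 h RT; Signal: AlphaScreen lysate read.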
# G6PC hep suppr: suppressors of forskolin-stimulated G6PC mRNA, dose response, PGC-1a acetylation activator project, cell-based, hepatocytes, RT-qPCR, cherry-picked samples; shares compounds with PGC1a Ac signal; primary mouse hepatocytes; G6PC suppression (normalized activity, % of positive control; higher = more suppression), % at 26 µM; 240 tested, under 10 active;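 active means dose curves showing G6PC suppression whose half-maximal dose is at most twice the top valid dose; inconclusive means flat curves with moderate negative activity, or unreliable fits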;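 further: G6PC expression relative to GAPDH housekeeping gene as delta delta Ct; 0% = median of neutral control wells and 100% = median of positive control wells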
# PCK1 hep suppr: suppression of PCK1 mRNA in primary hepatocytes, dose response, PGC-1a acetylation activator project, cell-based, primary mouse hepatocytes, RT-qPCR, cherry-pick. shares compounds with PGC1a Ac signal. forskolin-stimulated. PCK1 expression decrease, unspecified at 26 µM. 230 tested, under 10 active;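 active means compounds lowering PCK1 expression whose fitted half-maximal concentration is at most twice the top tested dose; inconclusive means flat fit with moderate opposite-direction effect, or poor fit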;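 further: values are delta delta Ct of PCK1 relative to GAPDH; higher delta delta Ct means lower PCK1 expression so positive values indicate hits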
# PGC1a hep suppr: suppression of PGC-1a mRNA in primary hepatocytes, dose response, PGC-1a acetylation activator project, cell-based, primary mouse hepatocytes, RT-qPCR, cherry-pick; shares compounds with PGC1a Ac signal; PGC-1a mRNA qPCR, forskolin; top dose 26 µM; max activity (PGC-1a expression decrease), %; 240 tested, under 10 active;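 active means compound lowering PGC-1a expression with fitted half-maximal concentration at most twice its top tested dose; inconclusive means flat curve with moderate opposite-direction effect, or poor fit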;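 further: 0% = neutral control wells median and 100% = positive control wells median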
# * = called active by the depositor; i = inactive; ? = inconclusive; . = no result given; [ ] = another dose, or the depositor's remark.
SMILES,PGC1a Ac signal,G6PC hep suppr,PCK1 hep suppr,PGC1a hep suppr
O=S(=O)(c1ccc2[nH]ccc2c1)N1CCCCCC1,-68,.,.,.
Cc1nnc(-c2ccccc2)c(=O)n1/N=C/c1c(O)ccc2ccccc12,-64,.,.,.
O=C(NC1CCCCC1)c1cccnc1C(=O)O,-51,40,13,69
Cc1sc(NC(=O)c2cccs2)nc1-c1ccccc1,80*,.,3.4,22
COc1cccc2c1C(=O)c1c(O)c3c(c(O)c1C2=O)CC(O)(C(C)=O)CC3OC1CC(N(C)C)C(O)C(C)O1 (configuration not stated),-40,.,.,.
O=C(Cn1c(CN2CCCCC2)nc2ccccc2c1=O)Nc1ccccc1,-50,19[8 µM],63,95
CCOC(=O)CCS(=O)(=O)c1nc(-c2ccccc2)cc(C(F)(F)F)n1,-68,.,.,.
Brc1ccc2ncnc(NCc3ccccc3)c2c1,-42,.,.,.
CC(C)(C)NS(=O)(=O)c1ccc(CCC(=O)N2CCOCC2)cc1,-46,.,.,.
NC(=O)Cn1cc(C(=O)c2cccs2)c2ccccc21,?,.,-14,26
C[C@@H]1CN([C@H](C)CO)C(=O)CCCn2nncc2CO[C@@H]1CN(C)S(=O)(=O)c1cn(C)cn1,-101,.,.,.
COC(=O)Nc1ccc(Oc2ccccc2)cc1,-46,.,.,.
O=C1CSC(=Nc2ccc(Cl)cc2)N1Cc1ccco1,-47,.,.,.
COc1ccc(-c2nc(C#N)c(NCc3ccco3)o2)cc1,-52,.,.,.
NC(=O)C1CCCc2c1[nH]c1ccc(Cl)cc21 (configuration not stated),.,1,-3,11
CCn1c(SCC(=O)Nc2ccc(NC(=O)c3ccco3)cc2)nnc1-c1cccs1,124*,7,-8.6,52
O=C(C[C@@H]1CC[C@@H](NS(=O)(=O)c2ccc(F)cc2)[C@H](CO)O1)N1CCN(c2ccccc2)CC1,-49,.,.,.
CCOc1ccc(C(C)=O)cc1N1C(=O)C2C3C=CC(C3=C(C)C)C2C1=O (configuration not stated),-44,.,.,.
O=c1c2cccnc2n(-c2ccccc2)n1Cc1ccc(Cl)cc1,-101,.,.,.
COc1ccc2c(c1)C(C)=CC(C)(C)N2S(=O)(=O)c1ccc(Br)cc1,83*,.,149,43
CC(=O)OC[C@]12CC[C@H]3[C@@](C)(CC[C@H]4C(C)(C)CCC[C@]34C)[C@@H]1CC(C1=CC(=O)OC1O)O2 (some centres not stated),-87,.,.,.
CCCS(=O)(=O)Nc1cccc(-c2nc3cccnc3s2)c1,?,-45,-27,35
CCOCCOC(=O)C(C)Oc1ccc(Oc2nc(Cl)ccc2Cl)cc1 (configuration not stated),-88,.,.,.
Cc1nnc(NC(=O)CSc2ncc(-c3ccccc3)[nH]2)s1,-88,.,.,.
CO[C@H]1CN(C)C(=O)c2ccc(NC(=O)Nc3ccccc3F)cc2OC[C@@H](C)NC[C@@H]1C,-49,.,.,.
SMILES,PGC1a Ac signal,G6PC hep suppr,PCK1 hep suppr,PGC1a hep suppr
Cc1ccc(-c2csnn2)cc1,-51,.,.,.
O=S(=O)(NC12CC3CC(CC(C3)C1)C2)c1ccc(F)cc1,60*,-27,28,50
C[C@@H]1CN([C@@H](C)CO)C(=O)c2c(c3ccccc3n2C)-c2ccccc2CO[C@@H]1CN(C)C(=O)Nc1ccc2c(c1)OCO2,81*,-3[23.5 µM],26[23.5 µM],34
Cc1c(C(=O)NCCSCc2c(F)cccc2Cl)cnn1-c1ccc(Cl)cc1,?,-15,-13,-22
O=S(=O)(c1ccc(-c2ccccc2)cc1)N1C[C@@H]2N[C@H](C1)[C@@H]2c1ccc(-c2cccnc2)cc1,-55,.,.,.
C[n+]1c2n(c3ccccc31)N=C(c1cc(C(C)(C)C)c(O)c(C(C)(C)C)c1)CS2,88*,.,.,.
Cc1ccc(-n2cccc2C(=S)N=P(N(C)C)(N(C)C)N(C)C)cc1,-85,.,.,.
O=c1[nH][nH]c(-c2ccccc2)c1C=Nc1ccccc1Cl,-41,.,.,.
OC[C@@H]1CN(Cc2ccccc2)C[C@H](n2cnc3c(NCc4ccco4)ncnc32)O1,-101,.,.,.
O=C(NN1c2ccccc2CCc2ccccc21)c1ccccc1Br,?,168,102,88
CN1C(C(=O)Nc2ccccn2)=C(O)c2sc(Cl)cc2S1(=O)=O,-53,.,.,.

# Bioassay records as filed in PubChem BioAssay.
